In the library only some 9.8% were active in any assay of this set; here they are far more common.
PMI act = activators of human phosphomannose isomerase | activation factor at 20 µM | hit rate 0.005% among 190,000 | purified human PMI, coupled resazurin fluorescence, 20 min; stronger effect = higher value; 1 = vehicle control, 0 substrate-free wells;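 active means activation factor of 2 or more at 20 µM, relative to plate controls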
Target sequence (P34949 whole entry, looked up): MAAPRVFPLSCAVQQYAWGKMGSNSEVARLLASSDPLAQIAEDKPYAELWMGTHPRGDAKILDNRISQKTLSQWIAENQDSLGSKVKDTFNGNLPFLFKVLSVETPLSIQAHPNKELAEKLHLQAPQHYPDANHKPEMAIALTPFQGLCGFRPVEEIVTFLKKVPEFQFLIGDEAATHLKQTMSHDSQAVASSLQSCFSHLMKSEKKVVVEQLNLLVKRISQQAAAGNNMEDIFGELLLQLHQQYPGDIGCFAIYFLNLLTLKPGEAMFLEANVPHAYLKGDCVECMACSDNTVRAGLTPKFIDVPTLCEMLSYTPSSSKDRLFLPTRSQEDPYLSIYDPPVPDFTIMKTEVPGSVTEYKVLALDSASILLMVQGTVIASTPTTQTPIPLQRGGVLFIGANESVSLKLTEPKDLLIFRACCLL
WT yeast gro inh = growth inhibition of WT yeast, mitochondrial fusion screen; mitochondrial fusion phenotypic screen, WT strain; inhibition, % at 10 µM; hit rate 2.1% among 190,000; AID 1362; in the data active means inhibition above about 58%; tested in S. cerevisiae
PMI act satM6P = activators of human phosphomannose isomerase at near-saturating mannose 6-phosphate; P34949; coupled PMI enzyme assay, resazurin fluorescence, 20 min; stronger effect = higher value; 1 = untreated enzyme, 0 = substrate-free blank; activation factor at 20 µM; hit rate 0.34% among 190,000; AID 1216;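 active means activation factor of 2 or more at 20 µM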
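Test system: human phosphomannose isomerase with PGI, G6PDH, diaphorase coupling enzymes; amount: 15 ng/mL PMI; incubation: enzyme reaction with compound 20 min at room temperature; technique: resorufin fluorescence (Ex 544/Em 590 nm) from resazurin via diaphorase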
Lmaj promast = inhibitors of Leishmania major promastigote growth; hit rate 9% among 200,000; AID 1063; inhibition, % at 10 µM; Leishmania major promastigotes, resazurin fluorescence viability; in the data active means inhibition above about 50%;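 further: promastigotes grown with compound for 44 hours at 28 °C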
Calpain2 inh = inhibitors of pig calpain II; purified calpain II, fluorogenic peptide substrate, 30 min; inhibition, % at 16 µM; hit rate 0.37% among 220,000; AID 1236;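 active means inhibition above about 50%, limit read from the data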
Rad51 HR inh = blocks human Rad51 in homologous recombination. hRad51 DNA strand exchange, fluorescence dequenching. inhibition, % at 10 µM. Q06609. hit rate 0.085% among 200,000;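 active means inhibition above 40% at the single screening dose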
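System: human Rad51 nucleoprotein filaments preassembled on unlabelled ssDNA. Reagent: labelled 47-mer dsDNA for strand exchange. Schedule: 30-min compound preincubation and 15-min exchange, both room temperature. Measured by: FRET fluorescence dequenching, excitation 485 nm, emission 520 nm. Read-out: Fluorescence-based percent inhibition, control- and blank-normalised. Benchmarks: plate controls and plate blanks.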
Numbers stand for hits; - = inactive; . = no result given.

SMILES	PMI act	WT yeast gro inh	PMI act satM6P	Lmaj promast	Calpain2 inh	Rad51 HR inh
CCc1ccc(NC(=S)/N=C(\N)Nc2nc(C)c3cc(CC)ccc3n2)cc1	-	-	-	-	-	-
Cc1cccc(NC(=O)CN2C(=O)S/C(=C\C(=O)Nc3ccc(Cl)cc3)C2=O)c1	-	-	-	53.5	-	-
Cc1cc(C)c(S(=O)(=O)Nc2cc(SCC(=O)O)c(O)c3ccccc23)cc1C	-	-	-	99	-	-
CN(C)CCCOc1ccc(C(C)(C)c2ccccc2)cc1	-	-	-	100	-	-
Cc1ccccc1NC1=C(Cl)C(=O)N(C2CCCCC2)C1=O	-	69	-	-	-	.
CCOc1cc(-c2cc(-c3ccc(C)cc3)nc(N)c2C#N)ccc1O	-	-	-	-	-	-
COCCn1c(-c2ccccc2)nc2ccccc21	-	-	-	-	-	.
COc1ccc(OC)c(C2C=C(C34CC5CC(CC(C5)C3)C4)NC(=S)N2)c1 (stereo not drawn)	-	76	-	99	-	-
O=C(Nc1ccc2c(c1)CCC2)c1ccc(F)c(S(=O)(=O)N2CCOCC2)c1	-	-	-	78	-	-
CC(C)C(c1nnnn1CC1CCCO1)N1CCN(Cc2ccc3c(c2)OCO3)CC1 (stereo not drawn)	-	-	-	83	-	-
O=[N+]([O-])c1nn(-c2ccccc2)n(O)c1=NCCc1ccccc1	-	-	-	91.3	-	-
CC(=O)N(C)c1ccc(OCC(O)Cn2c3ccc(Cl)cc3c3cc(Cl)ccc32)cc1 (stereo not drawn)	-	77.2	-	-	-	-
CCOC(=O)c1cn(CC(=O)Nc2ccc(OC)cc2OC)nn1	-	-	-	-	-	.
N#CC(c1ccccn1)(c1ncc(C(F)(F)F)cc1Cl)N1CCOCC1 (stereo not drawn)	-	-	-	-	-	-
O=C(OCC(=O)N1CCN(S(=O)(=O)c2ccc(Cl)cc2)CC1)c1ccc([N+](=O)[O-])o1	-	-	-	57	-	-
CCOC(=O)CN1C=C(c2ccc3ccccc3n2)C(C[N+](=O)[O-])c2ccccc21 (stereo not drawn)	-	-	-	99	-	-
COc1cc(CNCCNCC(C)O)ccc1OCc1ccc(Cl)nc1 (stereo not drawn)	-	-	-	-	-	-
CN(Cc1ccno1)Cc1cn(C)nc1-c1ccc(Oc2ccccc2)cc1	-	-	-	-	-	-
C=C(C)CC(Nc1ccc(OC)cc1)c1ccco1 (stereo not drawn)	-	-	-	-	-	-
Cc1c(C(=O)OCC(=O)Nc2c(C)n(C)n(-c3ccccc3)c2=O)oc2ccccc12	-	-	-	-	-	-
Cc1ccc(/C=C2\SC(=S)N(CCCC(=O)Nc3ccccn3)C2=O)cc1	-	-	-	-	-	.
CCOc1cc(C=O)ccc1OCCSc1ccc(Cl)cc1	-	-	-	-	-	-
Nc1ccccc1Nc1cc(-c2cccc(Cl)c2)nn1-c1ccccc1	-	75	-	-	-	-
Cc1nn(C(=O)C2CC2)c(C)c1Sc1ccc(Cl)cc1	-	79	-	-	-	-
Cc1cc(C(=O)N2CCN(C/C=C/c3ccccc3)CC2)cs1	-	-	-	-	-	-
SMILES	PMI act	WT yeast gro inh	PMI act satM6P	Lmaj promast	Calpain2 inh	Rad51 HR inh
Cc1cc(C)n2nc(-c3ccco3)nc2n1	-	-	-	-	-	-
COc1ccccc1-n1cc([C@@H]2C[C@H]3CN(c4ccccc4)C(=O)[C@]34CCCN24)cn1	-	-	-	-	-	-
O=C(O)CC/C(=N/Nc1ncc(C(F)(F)F)cc1Cl)C(=O)O	-	-	-	-	-	-
Cc1cccc(NC(=O)c2ccc(N3CCOCC3)c([N+](=O)[O-])c2)n1	-	-	-	-	-	-
CCCCc1c(C)c(C#N)c2[nH]c3ccccc3n2c1=O	-	-	-	65	-	-
COC(=O)[C@H](Cc1ccccc1)NC(=O)O[C@@H]1C(=O)c2cc(OC)ccc2O[C@H]1c1ccc(OC)c(Br)c1	-	-	-	-	-	.
CN(C)CC1CCCCC1OC(=O)c1ccc(Cl)cc1 (stereo not drawn)	-	-	-	57	-	-
O=P(OC1CCCCC1)(OC1CCCCC1)C(O)c1c(Cl)cccc1Cl (stereo not drawn)	-	71	-	53	-	-
COc1ccc(C)cc1S(=O)(=O)Nc1ccc(F)cc1	-	62	-	-	-	-
Cc1ccc(Cn2ccc(NC(=O)c3nn(C)cc3Cl)n2)cc1	-	-	-	-	-	-
O=C(CN1CCN(Cc2ccc3c(c2)OCO3)CC1)c1c[nH]c2ccccc12	-	-	-	86	-	-
O=C(NC(CSCc1ccccc1)C(=O)N/N=C/c1ccc(O)cc1O)c1ccc([N+](=O)[O-])cc1 (stereo not drawn)	-	-	-	100	-	-
O=C(Nc1nnc(-c2cccs2)o1)c1cccc(C(F)(F)F)c1	-	-	-	95	-	-
O=C(CSc1ccccc1C(=O)O)NC12CC3CC(CC(C3)C1)C2	.	.	.	.	-	-
CN(C)C(=O)c1nc2ccc(Cl)cn2c1CN1CCCC(OCc2ccccc2)C1 (stereo not drawn)	-	-	-	-	-	.
Cc1ccnc(SCCn2c(N3CC(C)CC(C)C3)nc3c2c(=O)n(C)c(=O)n3C)n1 (stereo not drawn)	-	-	-	58	-	-
CCOC(=O)C(C(=O)Nc1nc2ccccc2s1)C1CCCCC1 (stereo not drawn)	-	-	-	85	-	-
COc1cc(/C=C/C(=O)OCC(=O)NC(=O)NC(C)C)cc(S(=O)(=O)N2CCc3ccccc32)c1OC	-	-	-	-	-	-
Cc1ccc(N(CCCCN2C(=O)c3ccccc3C2=O)C(=O)c2ccc(Cl)s2)cc1	-	-	-	-	50	-
COc1ccc(F)cc1C(=O)C1CCCN(Cc2cccn2-c2cccnc2)C1 (stereo not drawn)	-	-	-	74	-	.
CN(CC(=O)O/N=C(\N)c1ccc([N+](=O)[O-])cc1)S(=O)(=O)c1ccccc1	-	-	-	-	-	-
O=C(Cn1ncc(Cl)c(Cl)c1=O)c1ccc(Cl)cc1	-	-	-	76	-	.
S=C1SCN(Cc2cccnc2)CN1Cc1ccccc1	-	-	-	72	-	-
CCCCN(C)C(=S)Nc1ccc(Oc2ccccc2)cc1	-	59.1	-	-	-	-
O=[N+]([O-])c1cncc([N+](=O)[O-])c1Nc1ccccc1Cl	-	-	-	80	-	-
SMILES	PMI act	WT yeast gro inh	PMI act satM6P	Lmaj promast	Calpain2 inh	Rad51 HR inh
C/C(=C\c1ccccc1)C(=O)N1CCN(c2cccc(C(F)(F)F)c2)CC1	-	-	-	55	-	-
O=C(N/N=C/c1ccco1)c1ccccc1OCc1ccccc1Cl	-	-	-	69	-	-
O=C(Nc1cccc(S(=O)(=O)N2CCOCC2)c1)c1ccco1	-	.	-	92.6	-	-
CCOC(=O)CSc1nc(C(C)C)nc2sc(C)c(C)c12	-	-	-	-	54	-
Cc1ccccc1NC(=S)N(Cc1ccccc1)Cc1cccnc1	-	-	-	86	-	-
O=C/C(=C\Nc1ccc(S(=O)(=O)CCO)cc1)c1nc2cc(Cl)ccc2o1	-	-	-	-	-	-

Source: PubChem (several laboratories)
